The text below walks through data of ChEMBL document CHEMBL4177559, “Design, Synthesis, and Evaluation of a Series of Novel Benzocyclobutene Derivatives as General Anesthetics” (J Med Chem, 2017).

Data set [1] can be described thus: Clearance in Sprague-Dawley rat at 1 mg/kg, iv administered as single dose. To be noted: in vivo. It is filed as ADME, organism-based.
The test system of data set [2] is Mus musculus. As to the kind of experiment: Anesthetic activity in iv dosed ICR mouse assessed as onset time for loss of righting reflex administered as single bolus dose. The data set is classed as functional. A digest of the protocol:
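ICR mice (fasted, 18−22 g, 10 per dose group, 7−9 groups) got one tail-vein iv bolus (~10 s) in 5% DMSO/5−10% Solutol HS-15/85−90% saline. Onset was the time from dosing to loss of righting reflex.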

For data set [3], the system named is Mus musculus. Put plainly: Anesthetic activity in iv dosed ICR mouse assessed as anesthetic duration time by measuring loss of righting reflex administered as single bolus dose. The data set is classed as functional. A digest of the protocol:
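Fasted ICR mice (18−22 g, 10 per group) received a single ~10 s lateral tail-vein bolus in 5% DMSO/5−10% Solutol HS-15/saline. Duration was the time from dosing to recovery of righting reflex, recorded at the dose giving 100% loss of righting reflex.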

The subject of data set [4] is Mus musculus. As to the kind of experiment: Anesthetic activity in iv dosed ICR mouse assessed as dose required to produce anesthesia administered as single bolus dose. The data set is classed as functional. In a few lines: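 Fasted ICR mice (18−22 g, male and female) were randomised into 7−9 dose groups of 10 each. Each received one intravenous bolus over about 10 s in the lateral tail vein. Vehicle was 5% DMSO, 5−10% Solutol HS-15 and 85−90% saline. The endpoint was loss of righting reflex, and ED50 was derived by nonlinear fitting of dose–response.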

Data set [5] is described as follows: Therapeutic index, ratio of LD50 for toxicity in ICR mouse to ED50 for anesthetic effect in ICR mouse. Particulars: in vivo, read-out: Ratio LD50/ED50. It is filed as organism-based. A digest of the protocol: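 Fasted ICR mice (18−22 g, male and female), 7−9 dose groups of 10, given a single ~10 s iv bolus into the lateral tail vein in 5% DMSO, 5−10% Solutol HS-15, 85−90% saline. Loss of righting reflex scored; ED50 and LD50 derived by nonlinear fitting; TI = LD50/ED50.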

In data set [6] the test system is Rattus norvegicus. Put plainly: Cmax in Sprague-Dawley rat at 1 mg/kg, iv administered as single dose. To be noted: in vivo. Further details: dose 1 mg/kg, route intravenous. The data set is classed as ADME, organism-based.
Data set [7] can be described thus: AUC in Sprague-Dawley rat at 1 mg/kg, iv administered as single dose. The data set is classed as ADME, organism-based. Particulars: in vivo.

Usually clearance stands for the rate of elimination divided by the concentration. A high value points to a high capacity for elimination. In data set [1], `CC(C)c1ccc2c(c1O)[C@H](C)C2` came in with a clearance of 77 mL/min/kg.
Regarding `CC(C)c1ccc2c(c1O)[C@@H](C)C2`, the clearance in data set [1] is 67 mL/min/kg.
Broadly, the ED50 is the dose at which the effect has come halfway, by size or by number of responders. Turning to `CC(C)c1ccc2c(c1O)C(C)(N=[N+]=[N-])C2` (racemic), the Time in data set [2] was below 10 s; in data set [3], 381.7 s. In addition, the ED50 in data set [4] is 9.4 mg/kg. The selectivity ratio in data set [5] is 5.9.
A word on the Cmax: it is the maximum level reached in the sampled fluid or tissue. By AUC is commonly meant the area under the concentration-time curve, a measure of exposure. A high value points to high exposure. For `CC(C)c1cccc(C(C)C)c1O` [PROPOFOL], the Time in data set [2] is below 10 s; in data set [3], 303.2 s. Besides, the selectivity ratio in data set [5] came out at 2.7. The highest concentration (Cmax) in data set [6] amounted to 384 ng/mL. Besides, the AUC in data set [7] was determined as 77 ng·h/mL.
